Here are results for six compounds from ChEMBL document CHEMBL2375316, “Neocosmospora sp.-derived resorcylic acid lactones with in vitro binding affinity for human opioid and cannabinoid receptors” (J Nat Prod, 2013).

In assay [1] the target is T1, Delta-type opioid receptor (Homo sapiens, UniProt P41143). In words: Agonist activity at human delta opioid receptor transfected in CHOK1 cells after 60 mins by [35S]GTPgammaS binding assay relative to control. In kind it is functional, cell-based. Conditions: CHO-K1. The procedure, abridged: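 [35S]GTPγS functional assay on membranes from CHO-K1 cells stably expressing δ-opioid receptor; diluted compound incubated with membrane at predetermined protein level plus 0.05 nM [35S]GTPγS, 60 min at room temperature. Terminated by vacuum filtration through GF/C filters, 10 washes 50 mM Tris-HCl pH 7.4, scintillation counting. Basal binding defined as binding with GTPγS buffers.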
Background: GTPγS is a poorly hydrolysed GTP analogue; its binding reports G protein activation.

In assay [2] the target is T1, Delta-type opioid receptor. In words: Agonist activity at human delta opioid receptor transfected in CHOK1 cells after 60 mins by [35S]GTPgammaS binding assay.
For assay [3], the target named is Cannabinoid receptor 2 (Homo sapiens) (UniProt P34972). Description: Displacement of [3H]-CP55940 from human recombinant CB2 receptor transfected in HEK293 cells at 10 uM after 90 mins relative to control. In kind it is cell-based.
Assay [4] has as its target T1, Delta-type opioid receptor. In words: Displacement of [3H]-enkephalin from human delta opioid receptor transfected in CHOK1 cells after 60 mins. In kind it is cell-based, CHO-K1. Background: Loss of bound radioactivity is the signal in a displacement assay; it reports binding, not function.
Assay [5] concerns the target T1, Delta-type opioid receptor. In words: Displacement of [3H]-enkephalin from human delta opioid receptor transfected in CHOK1 cells at 10 uM after 60 mins relative to control. In kind it is cell-based. Conditions: CHO-K1.
For assay [6], the target named is Mu-type opioid receptor (Homo sapiens) (UniProt P35372). The following applies: CHO-K1, at 10 µM.
In assay [7] the target is Kappa-type opioid receptor (Homo sapiens) (UniProt P41145). The following applies: CHO-K1, at 10 µM.
Assay [8] concerns the target Cannabinoid receptor 1 (Homo sapiens) (UniProt P21554). In words: Displacement of [3H]-CP55940 from human recombinant CB1 receptor transfected in HEK293 cells at 10 uM after 90 mins relative to control. In kind it is cell-based.

Sequence of Cannabinoid receptor 2 (Homo sapiens) (P34972 whole entry): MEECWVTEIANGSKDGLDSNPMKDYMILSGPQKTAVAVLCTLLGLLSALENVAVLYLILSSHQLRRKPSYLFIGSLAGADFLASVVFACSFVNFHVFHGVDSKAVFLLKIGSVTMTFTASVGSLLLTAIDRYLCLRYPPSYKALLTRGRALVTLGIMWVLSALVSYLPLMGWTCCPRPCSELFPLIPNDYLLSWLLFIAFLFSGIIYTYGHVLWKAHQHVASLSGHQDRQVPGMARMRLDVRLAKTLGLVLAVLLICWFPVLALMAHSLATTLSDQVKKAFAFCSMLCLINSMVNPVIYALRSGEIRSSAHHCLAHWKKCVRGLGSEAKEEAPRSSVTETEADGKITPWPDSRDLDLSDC
T1 sequence (P41143 whole entry): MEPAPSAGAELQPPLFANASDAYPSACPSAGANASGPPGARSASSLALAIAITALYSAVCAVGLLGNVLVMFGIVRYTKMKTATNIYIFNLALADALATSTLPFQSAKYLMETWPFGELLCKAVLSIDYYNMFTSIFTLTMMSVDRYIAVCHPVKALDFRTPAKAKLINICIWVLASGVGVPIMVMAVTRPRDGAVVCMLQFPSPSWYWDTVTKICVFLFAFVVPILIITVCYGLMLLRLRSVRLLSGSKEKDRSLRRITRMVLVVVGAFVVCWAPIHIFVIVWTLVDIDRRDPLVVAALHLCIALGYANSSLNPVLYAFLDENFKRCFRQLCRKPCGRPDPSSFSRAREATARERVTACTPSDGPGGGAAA
Sequence of Cannabinoid receptor 1 (Homo sapiens) (P21554 whole entry): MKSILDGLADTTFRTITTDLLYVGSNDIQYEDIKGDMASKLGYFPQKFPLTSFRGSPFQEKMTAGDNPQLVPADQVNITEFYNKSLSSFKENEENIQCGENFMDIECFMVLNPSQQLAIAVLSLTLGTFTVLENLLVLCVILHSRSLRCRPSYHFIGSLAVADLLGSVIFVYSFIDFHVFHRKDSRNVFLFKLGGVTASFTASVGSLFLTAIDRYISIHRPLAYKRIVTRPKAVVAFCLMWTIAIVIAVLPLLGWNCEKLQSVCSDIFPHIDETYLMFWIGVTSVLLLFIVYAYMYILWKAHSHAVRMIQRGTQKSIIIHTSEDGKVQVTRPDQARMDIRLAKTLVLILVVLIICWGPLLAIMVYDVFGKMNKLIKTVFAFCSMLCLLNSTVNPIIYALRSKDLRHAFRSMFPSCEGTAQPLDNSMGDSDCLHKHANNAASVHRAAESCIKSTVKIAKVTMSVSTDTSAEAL
Sequence of Kappa-type opioid receptor (Homo sapiens) (P41145 whole entry): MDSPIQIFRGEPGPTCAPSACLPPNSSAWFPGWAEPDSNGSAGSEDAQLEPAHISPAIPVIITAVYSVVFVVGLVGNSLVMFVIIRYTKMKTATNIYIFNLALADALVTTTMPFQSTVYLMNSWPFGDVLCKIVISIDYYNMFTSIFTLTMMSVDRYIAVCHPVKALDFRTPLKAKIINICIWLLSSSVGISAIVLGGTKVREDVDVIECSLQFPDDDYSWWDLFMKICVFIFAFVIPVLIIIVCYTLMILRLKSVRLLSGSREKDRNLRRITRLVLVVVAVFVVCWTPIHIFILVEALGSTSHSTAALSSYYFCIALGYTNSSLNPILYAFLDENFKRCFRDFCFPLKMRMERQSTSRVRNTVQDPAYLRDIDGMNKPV
Sequence of Mu-type opioid receptor (Homo sapiens) (P35372 whole entry): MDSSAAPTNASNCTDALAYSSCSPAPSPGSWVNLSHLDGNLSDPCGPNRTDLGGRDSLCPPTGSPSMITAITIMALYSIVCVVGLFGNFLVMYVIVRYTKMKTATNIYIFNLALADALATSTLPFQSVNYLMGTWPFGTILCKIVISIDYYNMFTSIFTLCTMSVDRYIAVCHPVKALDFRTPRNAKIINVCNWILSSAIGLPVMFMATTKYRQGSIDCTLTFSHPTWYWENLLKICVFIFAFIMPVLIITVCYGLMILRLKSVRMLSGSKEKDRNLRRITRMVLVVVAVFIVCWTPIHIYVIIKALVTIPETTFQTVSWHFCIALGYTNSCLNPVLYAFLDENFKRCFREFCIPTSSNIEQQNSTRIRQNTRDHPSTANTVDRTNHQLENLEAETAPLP

Usually Emax stands for the greatest response seen or fitted, relative to the assay's reference. As usually defined, the EC50 is the concentration needed to bring the measured effect to its halfway point. Read a high EC50 as a need for much substance. One may read the inhibition as how much of the control response was suppressed. Usually IC50 stands for the concentration that gives 50% inhibition. A high value points to weaker potency in that assay. As a reminder, the Ki is the dissociation constant of the complex between target and ligand, obtained from inhibition or displacement. Low readings indicate a stronger hold on the target, high ones a looser hold on the target. As to `COc1cc(O)c2c(c1)CC(=O)CCCC(=O)CCC[C@@H](C)OC2=O`, in assay [1], the Emax amounted to 2400%. In assay [2], this compound showed an EC50 of 0.239 µM. Besides, the inhibition was 46.3% in assay [3], 54.9% in assay [5], 24% in assay [6] and 32.7% in assay [7]. In assay [4], this compound came in with an IC50 of 14.6 µM. In assay [4], the inhibition constant (Ki) was found to be 7.31 µM.
As to `COc1cc(O)c2c(c1)CC(=O)CCCC/C=C/C[C@@H](C)OC2=O`, the inhibition came to 44.5% in assay [3], 44.7% in assay [5], 22.4% in assay [6] and 11.4% in assay [7].
For `C[C@@H]1CCCC(=O)CCCC(=O)Cc2cc(O)cc(O)c2C(=O)O1`, the inhibition in assay [3] is 27.7%; in assay [8], 47.4%; in assay [6], 41.3%; in assay [7] it was 8.1%.
For the compound `C[C@@H]1C[C@H]2O[C@@H]2/C=C\C=C\C(=O)Cc2c(Cl)c(O)cc(O)c2C(=O)O1`, the inhibition was determined as 13% in assay [3], 30.7% in assay [8] and 84.9% in assay [6].
In the case of `CCCCCCC(C)(C)c1ccc([C@@H]2C[C@H](O)CC[C@H]2CCCO)c(O)c1`, the inhibition in assay [3] is 90.3%; in assay [8], 88.8%.
As to `C[C@@H]1C/C=C/CCCCC(=O)Cc2cc(O)cc(O)c2C(=O)O1`, the values for the inhibition in assay [5], in assay [6] and in assay [7] were 45.7%, 8.7% and 24.7%, respectively.
